High-throughput results as filed in PubChem.
The list is not random: actives were taken first. Their share in the collection is about 1.8%.
SKN-1 inh: suppressors of acrylamide-induced Pgst-4::GFP reporter in worms, primary screen, SKN-1 inhibitor project, whole organism, uHTS, GFP/RFP fluorescence ratio, strain VP596; actives 0.49% (n = 360,000); C. elegans VP596 Pgst-4::GFP/RFP ratio, 24 h; AID 624304, 2012; inhibition, % at 21.8 µM;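 active = interference check ratio from 0.5 to 1.5 plus GFP to RFP signal ratio inhibition reaching or exceeding a fixed threshold, cut at about 30% in these data, passing the limit was not always enough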
eLon inh: inhibitors of E. coli Lon protease, primary screen, biochemical, fluorescence polarization; P0A9M0; purified E. coli Lon protease; inhibition, % at 7.94 µM; actives 0.42% (n = 360,000); in the data active = inhibition above about 13%, passing the limit was not always enough;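 note: 0% = enzyme with probe and DMSO and 100% = no enzyme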
Target sequence (P0A9M0 whole entry, looked up): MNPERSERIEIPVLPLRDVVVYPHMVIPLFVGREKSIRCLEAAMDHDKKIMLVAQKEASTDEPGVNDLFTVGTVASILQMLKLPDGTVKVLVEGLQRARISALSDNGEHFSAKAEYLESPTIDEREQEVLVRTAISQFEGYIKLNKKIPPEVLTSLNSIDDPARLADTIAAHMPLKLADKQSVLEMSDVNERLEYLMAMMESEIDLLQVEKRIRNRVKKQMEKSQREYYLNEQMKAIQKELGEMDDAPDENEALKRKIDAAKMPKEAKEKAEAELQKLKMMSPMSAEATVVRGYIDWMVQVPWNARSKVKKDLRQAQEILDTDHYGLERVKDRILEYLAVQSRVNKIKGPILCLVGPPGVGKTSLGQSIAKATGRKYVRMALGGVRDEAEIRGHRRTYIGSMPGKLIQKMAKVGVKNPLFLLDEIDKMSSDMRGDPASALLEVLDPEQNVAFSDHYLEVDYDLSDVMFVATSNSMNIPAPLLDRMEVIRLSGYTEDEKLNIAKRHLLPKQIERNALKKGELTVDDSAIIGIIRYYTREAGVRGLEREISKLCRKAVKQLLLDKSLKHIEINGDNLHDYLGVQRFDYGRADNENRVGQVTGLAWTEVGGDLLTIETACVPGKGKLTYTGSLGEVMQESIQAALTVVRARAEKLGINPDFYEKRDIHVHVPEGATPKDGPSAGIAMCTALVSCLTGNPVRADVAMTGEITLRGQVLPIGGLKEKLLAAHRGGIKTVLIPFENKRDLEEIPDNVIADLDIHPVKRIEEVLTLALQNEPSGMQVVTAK
PREPL inhibitor: PREPL enzyme inhibitors, primary screen, biochemical, fluorescence polarization | Prolyl endopeptidase-like (Homo sapiens), Q4J6C6 | recombinant PREPL, fluorescence polarization activity-based probe | inhibition, % at 5.96 µM | actives 0.68% (n = 320,000); in the data active = inhibition above about 43%;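 note: 0% = enzyme with DMSO and 100% = wells lacking enzyme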
TbMetRS inhib: T. brucei MetRS inhibitors, primary screen, biochemical, luminescence; methionyl-tRNA synthetase (Trypanosoma brucei brucei); purified T. brucei MetRS, ATP depletion, Kinase-Glo luminescence; inhibition, % at 11.9 µM; actives 0.4% (n = 360,000); AID 624268, 2012;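 active = inhibition above a per-plate cutoff of the control wells' mean inhibition plus 3 SD, cut at about 5.5% in these data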;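 note: 0% = DMSO wells median and 100% = median of wells with control inhibitor compound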
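Material – parasite MetRS enzyme · Medium – HEPES-MgCl2-KCl buffer plus DTT, spermine, BSA, pyrophosphatase · Reagent – ATP, methionine and E. coli bulk tRNA substrates · Times – 15 min enzyme-compound preincubation, 2 h reaction, 10 min detection, 25 °C · Measured by – luminescence of leftover ATP · Evaluation – percent inhibition relative to median high and low control wells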
MT1-MMP act inh: blockers of MT1-MMP proenzyme processing, primary screen, HT1080 RFP-PRO-GFP cells, GFP/RFP fluorescence; actives 0.061% (n = 360,000); Matrix metalloproteinase-14 (Homo sapiens), P50281; GFP/RFP ratio change, % at 20 µM; GFP/RFP ratio fluorescence, overnight; percent of plate control window, DMSO zero;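 active = GFP/RFP ratio change of at least 30% with cell ATP level not reduced by more than half and red fluorescence within 50% of control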
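Assay system: RFP-PRO-GFP reporter HT1080 cells; read-out basis: GFP/RFP fluorescence ratio; benchmarks: DMSO wells and RFP-L50D-GFP cells; doses: 20 µM single dose, 1% DMSO; schedule: overnight cell settling, then overnight compound exposure, 37 °C, 5% CO2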
iPSC survival up: enhancers of single-cell hiPSC survival, primary screen, ATPlite luminescence; 100% = ROCK inhibitor wells, 0% = DMSO; survival enhancement, % at 20 µM; actives 0.044% (n = 360,000); AID 602274, 2012; in the data active = survival enhancement above about 18%;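 note: cells exposed to compounds for 16 hours before the ATP read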
eLon confirm: E. coli Lon protease inhibitor retest, confirmation, biochemical, fluorescence polarization | shares compounds with eLon inh | purified E. coli Lon | inhibition, % at 7.94 µM | actives 31% (n = 1,400); in the data active = inhibition above about 16%;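 note: 0% = enzyme with probe and DMSO and 100% = no enzyme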
* hit, by the source's call; x = no result given; + = active, no number.

SMILES	SKN-1 inh	eLon inh	PREPL inhibitor	TbMetRS inhib	MT1-MMP act inh	iPSC survival up	eLon confirm
Cc1ccc(C(=O)N/C(=C/c2ccc(-c3ccc([N+](=O)[O-])cc3)o2)C(=O)NCCCN(C)C)cc1	-2	-41	19	2	-63	0	x
Fc1ccc(C2=CC(c3ccco3)n3ncnc3N2)cc1 (centres undefined)	-2	79*	-7	0	-83	-2	-3
CN1c2ccsc2/C(=N/NC(=O)c2c(F)cccc2F)CS1(=O)=O	-28	-7	0	-1	-10	-1	x
Cc1cccc(N2C(=O)c3cccc4c(N(C)CCO)ccc(c34)C2=O)c1	-10	175*	23	0	-280	3	144*
COC(=O)c1cc2c(C)c(C)c3ccccn3c-2c1C(=O)OC	13	22*	9	0	-30	-2	60*
CCCCCCc1cc2cc(S(=O)(=O)c3ccc(F)c(Cl)c3)c(=O)oc2cc1O	-9	84*	5	0	-23	-1	-51
CCOC(=O)c1cc(OC)c2cccc(CN3CCC(C)(C(=O)NCCOC)C3)c2c1 (centres undefined)	13	97*	x	0	-12	-2	46*
C=CCn1c(Sc2nc(C)cs2)nc2c1c(=O)[nH]c(=O)n2C	2	22*	6	-1	-1	2	3
Cc1ccc(CN2CC[C@H]3C=CCc4cccc(c43)C2)cc1	28	-4	15	1	2	-2	x
CN(c1ccc(OC(=O)c2ccc(-n3cncn3)c([N+](=O)[O-])c2)cc1)S(=O)(=O)c1ccccc1	9	3	-1	5	-1	0	x
CCOc1ccc2noc3c2c1C(=O)c1ccccc1-3	-58	+	23	0	-79	-2	+
CCCCn1c(NC(=O)c2ccco2)c(S(=O)(=O)c2ccc(C)cc2)c2nc3ccccc3nc21	18	-68	x	3	-41	1	x
CC1(Cc2ccc(F)cc2)C(=O)Nc2ccc(S(=O)(=O)NC3CCCCC3)cc21 (centres undefined)	18	7	x	0	-5	-2	x
Cc1cc2nc3c(=O)n(CCc4ccccc4)c(=O)[nH]c3nc2cc1N	-60	166*	35	0	-120	1	89*
COc1ccc2ccccc2c1C(O)c1nccn1C (centres undefined)	20	55*	32	0	-244	4	168*
CCNC(=O)c1c(C)nc2ccccn12	10	16*	-2	-1	-1	1	-3
CCc1ccccc1Nc1nc(N)nc(CSc2nnc3ccccn23)n1	-11	62*	8	-1	0	0	-3
Cc1c(N/C(=N/S(=O)(=O)c2cc([N+](=O)[O-])ccc2Cl)c2ccccc2)c(=O)n(-c2ccccc2)n1C	-6	19*	-1	0	0	-3	-11
CCNC(=O)N(C)[C@H]1C[C@H]2c3[nH]c4ccccc4c3CCN2C[C@H]1[C@H](C)O	17	-5	x	2	3	4	x
CCOC(=O)CCC(=O)NCc1ccc2c(c1)cc(C)n2C	67	39*	12	-1	22	0	-4
COc1ccc(CCc2nc3ccccc3n2C(CCc2ccccc2)c2nc3ccccc3[nH]2)cc1 (centres undefined)	18	x	x	4	-6	x	x
CCCCc1c(-c2ccc(OC)cc2)ncn1CCc1ccccc1OC	12	-3	x	-1	8	0	x
Nc1ccc2nc3c(=O)n(C4CCCCC4)c(=O)[nH]c3nc2c1	-52	+	5	0	-149	0	183*
CC1=C(C(=O)N(C)C)CC(CC(=O)NCc2cccs2)C(=O)N1Cc1ccc(F)cc1 (centres undefined)	4	4	x	-1	0	1	x
CCCc1cc(C(=O)Nc2ccc(C(=O)c3ccc(C)cc3)cc2)n(C)n1	-20	12	3	0	2	-1	x
SMILES	SKN-1 inh	eLon inh	PREPL inhibitor	TbMetRS inhib	MT1-MMP act inh	iPSC survival up	eLon confirm
O=C1NC[C@H](CCCCN2CCN(CC3CCCCC3)C(=O)C2=O)N(Cc2ccccc2)C1=O	16	-3	x	-1	5	1	x
CCOC(=O)c1c(Nc2ccc(Cl)cc2)sc(/C=C2\C=Nc3ccccc32)c1O	11	-40	15	0	-28	-2	x
CS(=O)(=O)n1nc(-c2ccc(Cl)cc2)nc1N	10	-7	-15	0	2	-2	x
CCOC(=O)c1c(C)c(C(=O)NCc2ccc3c(c2)OCO3)c(C)n1CC	4	-4	1	0	-2	2	x
CCC(CO)Oc1cc(NCc2cccnc2)c2ncn(C(C)C)c2c1 (centres undefined)	3	27*	21	0	1	0	14
Cc1cc(OCC(=O)OCC(=O)N2c3ccccc3NC(=O)C2(C)C)ccc1Cl	-2	-10	33	0	1	0	x
COc1ccc(N2C(=O)CS(=O)C(c3ccccc3)C2=O)cc1 (centres undefined)	9	24*	4	1	6	-2	31*
CCc1nnc(NC(=O)CSc2nnc(CNc3ccc(F)cc3)n2C2CCCCC2)s1	7	-10	10	-1	-19	1	x
O=C(Nc1cccc(C(F)(F)F)c1)Nc1nnc([C@@H]2C[C@H](O)[C@@H](CO)O2)s1	-10	-6	x	0	-16	-1	x
O=C(NC(=S)Nc1ccc([N+](=O)[O-])cc1O)C1CCCCC1	8	16*	-1	0	-2	0	0
CN1CC=C2C(C#N)=C(N)C(C#N)(C#N)[C@H](c3ccoc3)[C@H]2C1	3	130*	34	0	-100	-4	109*
CCCCN1C(=O)c2cccc3cc(O)cc(c23)C1=O	-8	33*	3	0	-31	0	6
N#Cc1c(Cl)nc(N/N=C/c2ccccc2)c(Cl)c1Cl	-1	-10	5	-1	1	-1	x
CCSc1nsc(NC(=O)Nc2cccc(OC)c2)n1	12	1	11	0	-9	-1	x
C=CCn1c(=O)[nH]c2nc3cc(N=CN(C)C)c(C)cc3nc2c1=O	44	158*	23	0	-93	-1	+
CC(=O)N1CC=C2C(C#N)=C(N)C(C#N)(C#N)[C@H](c3ccoc3)[C@H]2C1	19	31*	7	1	-67	3	15
